In brackets after ≈: the same amount, converted by molar mass.
Key:
Mus musculus [1] = assay: AUC (area under curve) after oral dosing by gavage needle at 30 mg/kg in C57BL/6NTac female mice; Not checked; type: ADME, organism-based, Plasma; design: dose 30 mg/kg, route oral; conditions: in vivo
Summary of the method: (§1)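 Single oral gavage dose of 30 mg/kg in 85:15 0.5% aqueous hydroxypropylmethylcellulose:PEG-400, given to female C57BL/6NTac mice (6 weeks, 20 g). Plasma was diluted with MeCN to remove proteins, and the parent compound was quantified by LC-MS in single ion recording mode against calibration curves (LLOQ 10-50 ng/mL).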

Mus musculus [2] = assay: Maximum plasma concentration (Cmax) after oral dosing by gavage needle at 30 mg/kg in C57BL/6NTac female mice; Not checked; type: ADME, organism-based; design: dose 30 mg/kg, route oral; conditions: in vivo; summary of the method: as §1
Helicobacter pylori [3] = assay: Minimum inhibitory concentration against Helicobacter pylori (Helicobacter pylori) ARHp strain 115; type: functional
Summary of the method: (§2)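 Broth microdilution with two-fold serial dilutions in Brucella broth plus 5% (v/v) heat-inactivated FCS. Strains were pre-grown microaerophilically (5% O2, 10% CO2, 85% N2) on blood agar at 37 °C and passaged twice. The inoculum was a final 10^7 cells/mL.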

Helicobacter pylori [4] = assay: Minimum inhibitory concentration against Helicobacter pylori (Helicobacter pylori) ARHp strain 206; type: functional; summary of the method: as §2
Helicobacter pylori [5] = assay: Minimum inhibitory concentration against Helicobacter pylori (Helicobacter pylori) ARHp strain 80; type: functional; summary of the method: as §2
Helicobacter pylori [6] = assay: Minimum inhibitory concentration against Helicobacter pylori (Helicobacter pylori) ARHp strain 81; type: functional; summary of the method: as §2
Helicobacter pylori [7] = assay: Minimum bacterial concentration (MBC) at which maximum growth inhibition against Helicobacter pylori has occurred; type: functional
Summary of the method: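 Strain ARHp206. Aliquots from microdilution wells showing no growth were plated on trypticase soy agar with 5% sheep blood. The MBC was judged by visual inspection as the concentration giving maximum growth inhibition.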

[8] = Maximum plasma concentration (Cmax) after oral dosing by gavage needle at 30 mg/kg in C57BL/6NTac female mice; type: ADME, organism-based; design: dose 30 mg/kg, route oral; conditions: mouse; summary of the method: as §1
Mus musculus [9] = assay: AUC (area under curve) after oral dosing by gavage needle at 30 mg/kg in C57BL/6NTac female mice; type: ADME, organism-based, Plasma; design: dose 30 mg/kg, route oral; conditions: in vivo; summary of the method: as §1
Mus musculus [10] = assay: Maximum plasma concentration (Cmax) after oral dosing by gavage needle at 30 mg/kg in C57BL/6NTac female mice; Not detected; type: ADME, organism-based; design: dose 30 mg/kg, route oral; conditions: in vivo; summary of the method: as §1
Mus musculus [11] = assay: AUC (area under curve) after oral dosing by gavage needle at 30 mg/kg in C57BL/6NTac female mice; Not detected; type: ADME, organism-based, Plasma; design: dose 30 mg/kg, route oral; conditions: in vivo; summary of the method: as §1

Row | Structure (SMILES) | AUC (Mus musculus [1]) | Cmax (Mus musculus [2]) | MIC (Helicobacter pylori [3]) [µg/mL] | MIC (Helicobacter pylori [4]) [µg/mL] | MIC (Helicobacter pylori [5]) [µg/mL] | MIC (Helicobacter pylori [6]) [µg/mL] | MBC (Helicobacter pylori [7]) [µg/mL] | Cmax [8] [ng/mL] | AUC (Mus musculus [9]) [ng·h/mL] | Cmax (Mus musculus [10]) | AUC (Mus musculus [11])
1 | Cc1c(CSc2nc3ccccc3[nH]2)cccc1SCCNS(=O)(=O)c1cccc2cccnc12 | Not checked | Not checked | 4 (≈ 7.68 µM) | 8 (≈ 15.4 µM) | 4 (≈ 7.68 µM) | 8 (≈ 15.4 µM) | > 8 | – | – | – | –
2 | Cc1c(CSc2nc3ccccc3[nH]2)cccc1SCCNC(=O)Nc1ccccc1 | – | – | 0.5 (≈ 1.11 µM) | 0.5 (≈ 1.11 µM) | 0.5 (≈ 1.11 µM) | 0.5 (≈ 1.11 µM) | 8 (≈ 17.8 µM) | 140 | 283 | – | –
3 | Cc1c(CSc2nc3ccccc3[nH]2)cccc1SCCO | Not checked | Not checked | 1 (≈ 3.03 µM) | 1 (≈ 3.03 µM) | 1 (≈ 3.03 µM) | 1 (≈ 3.03 µM) | > 8 | – | – | – | –
4 | COc1cccc(NC(=O)OCCSc2cccc(CSc3nc4ccccc4[nH]3)c2C)c1 | – | – | 0.25 (≈ 0.521 µM) | 0.5 (≈ 1.04 µM) | 0.25 (≈ 0.521 µM) | 0.5 (≈ 1.04 µM) | 8 (≈ 16.7 µM) | 797 | 1630 | – | –
5 | Cc1c(CSc2nc3ccccc3[nH]2)cccc1SCC(=O)NCc1cccs1 | – | – | 0.5 (≈ 1.14 µM) | 1 (≈ 2.27 µM) | 0.5 (≈ 1.14 µM) | 1 (≈ 2.27 µM) | 8 (≈ 18.2 µM) | – | – | Not detected | Not detected
6 | Cc1c(CSc2nccs2)cccc1SCCOC(=O)Nc1ccccc1 | – | – | 0.5 (≈ 1.2 µM) | 0.5 (≈ 1.2 µM) | 0.5 (≈ 1.2 µM) | 0.5 (≈ 1.2 µM) | 8 (≈ 19.2 µM) | 74 | 99 | – | –
7 | Cc1c(CSc2ccncc2)cccc1SCCOC(=O)Nc1ccccc1 | Not checked | Not checked | 0.25 (≈ 0.609 µM) | 0.5 (≈ 1.22 µM) | 0.25 (≈ 0.609 µM) | 0.5 (≈ 1.22 µM) | 8 (≈ 19.5 µM) | – | – | – | –
8 | Cc1c(CSc2nc3ccccc3[nH]2)cccc1SCC(=O)N1CCCCC1 | – | – | 0.25 (≈ 0.607 µM) | 0.5 (≈ 1.21 µM) | 0.25 (≈ 0.607 µM) | 0.5 (≈ 1.21 µM) | > 8 | 57 | 135 | – | –
9 | Cc1c(CSc2nc3ccccc3[nH]2)cccc1SCCN | Not checked | Not checked | 4 (≈ 12.1 µM) | 8 (≈ 24.3 µM) | 4 (≈ 12.1 µM) | 8 (≈ 24.3 µM) | > 8 | – | – | – | –
10 | Cc1c(CSc2nc3ccccc3[nH]2)cccc1SCC(=O)O | Not checked | Not checked | > 16 | > 16 | > 16 | > 16 | > 8 | – | – | – | –
11 | Cc1c(CSc2nc3ccccc3[nH]2)cccc1SCC(=O)NCc1ccccc1 | – | – | 1 (≈ 2.31 µM) | 1 (≈ 2.31 µM) | 1 (≈ 2.31 µM) | 1 (≈ 2.31 µM) | 1 (≈ 2.31 µM) | – | – | Not detected | Not detected
12 | Cc1c(CSc2nc3ccccc3[nH]2)cccc1SCCOC(=O)Nc1ccc(F)c(F)c1 | – | – | 0.25 (≈ 0.515 µM) | 0.5 (≈ 1.03 µM) | 0.25 (≈ 0.515 µM) | 0.5 (≈ 1.03 µM) | 8 (≈ 16.5 µM) | 398 | 1130 | – | –
13 | Cc1c(CSc2nc3ccccc3[nH]2)cccc1SCCOC(=O)Nc1ccccc1 | – | – | 0.5 (≈ 1.11 µM) | 0.5 (≈ 1.11 µM) | 0.5 (≈ 1.11 µM) | 0.5 (≈ 1.11 µM) | 1 (≈ 2.22 µM) | 906 | 2070 | – | –
14 | Cc1c(CSc2nc3ccccc3[nH]2)cccc1SCCNC(=O)c1cnccn1 | – | – | 0.25 (≈ 0.574 µM) | 0.5 (≈ 1.15 µM) | 0.25 (≈ 0.574 µM) | 0.5 (≈ 1.15 µM) | > 8 | 471 | 271 | – | –
15 | Cc1c(CSc2nc3ccccc3[nH]2)cccc1SCCOC(=O)Nc1ccc(N(C)C)cc1 | – | – | 0.5 (≈ 1.01 µM) | 1 (≈ 2.03 µM) | 0.5 (≈ 1.01 µM) | 1 (≈ 2.03 µM) | > 8 | 331 | 299 | – | –
16 | CC1(C)S[C@@H]2[C@H](NC(=O)[C@H](N)c3ccc(O)cc3)C(=O)N2[C@H]1C(=O)O [AMOXICILLIN] | Not checked | Not checked | 0.06 (≈ 0.164 µM) | 0.12 (≈ 0.328 µM) | 0.06 (≈ 0.164 µM) | 0.06 (≈ 0.164 µM) | – | – | – | – | –
17 | CC[C@H]1OC(=O)[C@H](C)[C@@H](O[C@H]2C[C@@](C)(OC)[C@@H](O)[C@H](C)O2)[C@H](C)[C@@H](O[C@@H]2O[C@H](C)C[C@H](N(C)C)[C@H]2O)[C@](C)(OC)C[C@@H](C)C(=O)[C@H](C)[C@@H](O)[C@]1(C)O [CLARITHROMYCIN] | – | – | < 0.06 | < 0.06 | < 0.06 | < 0.06 | – | 1000 | 1770 | – | –
18 | Cc1ncc([N+](=O)[O-])n1CCO [METRONIDAZOLE] | Not checked | Not checked | 1 (≈ 5.84 µM) | 1 (≈ 5.84 µM) | 8 (≈ 46.7 µM) | 1 (≈ 5.84 µM) | – | – | – | – | –
19 | CN(C)[C@@H]1C(O)=C(C(N)=O)C(=O)[C@@]2(O)C(O)=C3C(=O)c4c(O)cccc4[C@@](C)(O)[C@H]3C[C@@H]12 [TETRACYCLINE] | – | – | 1 (≈ 2.25 µM) | 1 (≈ 2.25 µM) | 1 (≈ 2.25 µM) | 1 (≈ 2.25 µM) | – | – | – | – | –

— ChEMBL document CHEMBL1135789, “Novel structures derived from 2-[[(2-pyridyl)methyl]thio]-1H-benzimidazole as anti-Helicobacter pylori agents, Part 2” (J Med Chem, 2002)
